Measurements taken from article PMC11897355 (Nature Communications, 2025).
Substitutions are numbered along the chain they refer to. Entries after “also recorded” stand apart in the source; their conditions may differ. Each block holds one compound with its values, some of them ahead of it.

Key:
[1] = biological target: T1, WT GlyT1 (Homo sapiens, UniProt P48067); experiment: [3H]glycine kinetic uptake assay, WT GlyT1; type: cell-based
T1 sequence (P48067 1-652 isoform P48067-3): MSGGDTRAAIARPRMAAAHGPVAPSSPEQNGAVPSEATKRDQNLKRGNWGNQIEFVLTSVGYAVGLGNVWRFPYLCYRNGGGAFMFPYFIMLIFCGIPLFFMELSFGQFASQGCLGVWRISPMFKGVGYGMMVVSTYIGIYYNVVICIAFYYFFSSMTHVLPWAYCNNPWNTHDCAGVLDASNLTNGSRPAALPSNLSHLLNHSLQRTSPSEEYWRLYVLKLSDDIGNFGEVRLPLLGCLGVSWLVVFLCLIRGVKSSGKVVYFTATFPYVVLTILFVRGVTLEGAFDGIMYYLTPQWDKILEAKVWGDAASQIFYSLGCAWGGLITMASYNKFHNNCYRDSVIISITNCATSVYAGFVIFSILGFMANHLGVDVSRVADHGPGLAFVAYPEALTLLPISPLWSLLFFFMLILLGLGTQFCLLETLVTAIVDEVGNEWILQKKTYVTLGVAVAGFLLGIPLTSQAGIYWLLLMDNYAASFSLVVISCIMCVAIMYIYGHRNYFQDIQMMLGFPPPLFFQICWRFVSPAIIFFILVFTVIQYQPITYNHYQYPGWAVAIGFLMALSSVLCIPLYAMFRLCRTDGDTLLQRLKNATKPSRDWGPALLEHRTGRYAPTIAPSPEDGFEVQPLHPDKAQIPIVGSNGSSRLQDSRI

[2] = test system: GlyT1; conditions: rat primary neurons; cited from earlier work
[3] = biological target: T2, G319S GlyT1 mutant (Homo sapiens, UniProt P48067, G373S); experiment: [3H]glycine uptake inhibition assay, GlyT1 G319S mutant; type: cell-based
T2 sequence (P48067 1-652 isoform P48067-3 G319S): T1 sequence (P48067 1-652 isoform P48067-3) with G319S
Outline: (§1)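 HEK-293F cells (2.5 × 10^6/mL) infected with baculovirus carrying wild-type or sequence-verified mutant human GlyT1. Cells collected after 15 h and washed in HEPES-Tris pH 7.4 uptake buffer, then preincubated 10 min with graded inhibitor. Uptake ran 1 min at 25 °C with 25 μM [3H]glycine/unlabeled glycine (1:2500). Two cold washes, lysis in 1% Triton X-100, scintillation counting. Uptake normalized to untreated cells. Three independent experiments in triplicate; IC50 fitted to mean data.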

[4] = biological target: T3, wild-type GlyT1 (Homo sapiens, UniProt P48067); experiment: [3H]glycine uptake inhibition assay, wild-type GlyT1 in HEK-293F cells; type: cell-based; conditions: IC50, [3H]glycine uptake
T3 sequence (P48067 1-652 isoform P48067-3): T1 sequence (P48067 1-652 isoform P48067-3)
Outline: as §1

[5] = biological target: T4, L422T GlyT1 mutant (Homo sapiens, UniProt P48067, L476T); experiment: [3H]glycine uptake inhibition assay, GlyT1 L422T mutant; type: cell-based
T4 sequence (P48067 1-652 isoform P48067-3 L422T): T1 sequence (P48067 1-652 isoform P48067-3) with L422T
Outline: as §1

[6] = biological target: T5, wild-type GlyT2 (Homo sapiens, UniProt Q9Y345); conditions: cited from earlier work
T5 sequence (Q9Y345 1-797): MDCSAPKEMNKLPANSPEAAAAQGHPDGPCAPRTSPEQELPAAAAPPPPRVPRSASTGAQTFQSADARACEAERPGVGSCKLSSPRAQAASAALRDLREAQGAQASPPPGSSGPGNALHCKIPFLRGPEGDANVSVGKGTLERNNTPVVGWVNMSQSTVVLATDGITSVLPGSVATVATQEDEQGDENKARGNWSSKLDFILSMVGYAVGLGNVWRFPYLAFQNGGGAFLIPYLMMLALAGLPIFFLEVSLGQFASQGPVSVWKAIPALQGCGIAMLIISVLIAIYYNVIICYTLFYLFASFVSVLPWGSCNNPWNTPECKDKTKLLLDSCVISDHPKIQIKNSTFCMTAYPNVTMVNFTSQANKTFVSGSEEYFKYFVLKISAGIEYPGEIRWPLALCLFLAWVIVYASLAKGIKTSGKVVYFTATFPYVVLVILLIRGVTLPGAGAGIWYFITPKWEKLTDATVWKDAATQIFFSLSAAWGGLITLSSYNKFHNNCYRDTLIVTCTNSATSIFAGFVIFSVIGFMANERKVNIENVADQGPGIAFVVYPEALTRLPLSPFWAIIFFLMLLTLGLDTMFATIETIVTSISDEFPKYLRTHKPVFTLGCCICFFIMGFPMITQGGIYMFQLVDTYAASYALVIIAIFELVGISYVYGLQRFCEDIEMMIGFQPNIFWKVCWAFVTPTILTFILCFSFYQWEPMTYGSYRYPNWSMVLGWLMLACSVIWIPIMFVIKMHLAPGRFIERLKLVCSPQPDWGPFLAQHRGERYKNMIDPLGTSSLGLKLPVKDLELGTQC

[7] = biological target: T5, wild-type GlyT2; experiment: [3H]glycine uptake inhibition assay, wild-type GlyT2; type: cell-based
[8] = biological target: T6, S479G GlyT2 mutant (Homo sapiens, UniProt Q9Y345, S479G); experiment: [3H]glycine uptake inhibition assay, GlyT2 S479G mutant; type: cell-based
T6 sequence (Q9Y345 1-797 S479G): T5 sequence (Q9Y345 1-797) with S479G

[9] = test system: WT GlyT1; experiment: Cell surface biotinylation and immunoblot; type: cell-based, human; conditions: 2.5 mg/mL and 3.5 mg/mL MβCD
[10] = test system: HEK-293F cells; experiment: Cholesterol quantification after MβCD or wsCHOL treatment; type: cell-based, human

Km ([1]; WT GlyT1, untreated cells): 126 µM
Compound: NCC(=O)O [glycine]

IC50 ([4]; wild-type GlyT1): 0.162 ± 0.0196 µM | IC50 [5]: 5.25 ± 0.33 µM
Compound: C[C@@H](Oc1ccc(S(C)(=O)=O)cc1C(=O)N1C[C@@H]2C[C@]2(c2cc(C(F)(F)F)on2)C1)C(F)(F)F [iclepertin]
IC50 [2]: 0.0052 ± 0.0012 µM | inhibition of G319S mutant [3]: not inhibited; also recorded: no visible inhibition effect

sensitivity of WT GlyT2 to inhibition [7]: not sensitive | IC50 [3]: 18600 ± 1550 µM | reduction of inhibitory potency on G319S compared to WT GlyT1 [3]: ~ 200 fold | IC50 ([4]; wild-type GlyT1, mean ± S.E.M.): 96.8 ± 13.7 µM
Compound: CNCC(=O)O [sarcosine, N-methyl glycine]
inhibition of GlyT1 versus GlyT2 [6]: can inhibit GlyT1 but not GlyT2 | susceptibility of S479G GlyT2 to inhibition [8]: susceptibility similar to that of WT GlyT1

reduction of Vmax compared to WT GlyT1 ([1]; 2.5 mg/mL MβCD): about 19.6% | reduction of Vmax compared to WT GlyT1 ([1]; 3.5 mg/mL MβCD): ~26.7% | effect on Km values ([1]; 2.5 and 3.5 mg/mL MβCD): remained relatively unaffected
Compound: Methyl-β-cyclodextrin [MβCD]
effect on surface expression of GlyT1 [9]: without altering the surface expression | decrease of cholesterol content on the membrane ([10]; 2.5 mg/mL MβCD): 10% | decrease of cholesterol content on the membrane ([10]; 3.5 mg/mL MβCD): 20%
